From PubChem BioAssay
TLR9-MyD88 inh – inhibitors of human TLR9-MyD88 binding. Q9NR96+Q99836. CHO BLA complementation TLR9-MyD88, CCF4 FRET ratio. inhibition, % at 4.98 µM. actives 0.21% (n = 340,000);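 active = inhibition above the mean over all tested compounds plus 3 SD, cut at about 21% in these data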
Target sequence (Q99836 whole entry, looked up): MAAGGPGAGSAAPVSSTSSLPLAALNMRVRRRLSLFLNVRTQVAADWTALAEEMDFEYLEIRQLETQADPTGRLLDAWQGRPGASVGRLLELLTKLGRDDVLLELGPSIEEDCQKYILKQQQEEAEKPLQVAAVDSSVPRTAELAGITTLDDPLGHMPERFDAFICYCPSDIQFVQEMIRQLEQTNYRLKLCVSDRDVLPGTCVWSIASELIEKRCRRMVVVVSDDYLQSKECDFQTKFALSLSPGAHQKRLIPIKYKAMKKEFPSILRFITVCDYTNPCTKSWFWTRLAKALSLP
Target sequence (Q9NR96 whole entry, looked up): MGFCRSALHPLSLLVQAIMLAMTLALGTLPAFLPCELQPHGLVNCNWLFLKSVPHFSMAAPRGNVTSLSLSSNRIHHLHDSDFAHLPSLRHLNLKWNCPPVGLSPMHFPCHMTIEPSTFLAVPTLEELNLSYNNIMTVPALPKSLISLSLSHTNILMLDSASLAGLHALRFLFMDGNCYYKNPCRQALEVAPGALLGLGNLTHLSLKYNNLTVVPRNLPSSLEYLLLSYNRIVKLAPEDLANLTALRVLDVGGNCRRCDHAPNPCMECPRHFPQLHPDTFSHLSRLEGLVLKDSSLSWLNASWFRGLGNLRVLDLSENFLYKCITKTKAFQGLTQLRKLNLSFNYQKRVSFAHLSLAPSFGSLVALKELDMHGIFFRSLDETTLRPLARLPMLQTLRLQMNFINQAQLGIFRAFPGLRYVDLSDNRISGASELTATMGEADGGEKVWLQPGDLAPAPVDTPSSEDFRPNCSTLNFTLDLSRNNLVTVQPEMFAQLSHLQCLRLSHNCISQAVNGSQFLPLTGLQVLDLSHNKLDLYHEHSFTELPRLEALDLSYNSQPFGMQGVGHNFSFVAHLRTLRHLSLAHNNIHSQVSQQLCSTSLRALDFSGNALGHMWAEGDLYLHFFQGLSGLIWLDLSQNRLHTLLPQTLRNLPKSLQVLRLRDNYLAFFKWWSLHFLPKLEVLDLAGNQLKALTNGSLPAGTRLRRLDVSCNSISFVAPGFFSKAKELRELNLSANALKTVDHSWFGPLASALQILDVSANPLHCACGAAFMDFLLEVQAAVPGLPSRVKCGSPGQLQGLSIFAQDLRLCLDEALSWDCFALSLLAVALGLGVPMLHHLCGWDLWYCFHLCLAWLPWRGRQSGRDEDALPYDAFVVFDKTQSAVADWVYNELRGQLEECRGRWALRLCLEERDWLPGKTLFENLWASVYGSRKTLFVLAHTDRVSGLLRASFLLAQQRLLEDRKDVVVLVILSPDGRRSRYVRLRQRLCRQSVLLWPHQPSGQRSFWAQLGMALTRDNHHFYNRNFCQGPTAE
NTR1 ag – agonists of human neurotensin receptor NTR1. P30989. NTR1-U2OS beta-arrestin-GFP spot imaging, agonist mode. activation, % at 20 µM. actives 0.17% (n = 330,000). AID 493036;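 active = activation at or above 40% of the spot to cytoplasm intensity ratio, with at least 20 cells analyzed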
TLR4 MyD88 comp – blocks binding of human TLR4 to MyD88 | O00206+Q99836 | HeLa CL3-4 TLR4/MyD88 BLA complementation, FRET ratio | inhibition, % at 8.4 µM | actives 0.18% (n = 200,000) | AID 861; in the data active = inhibition above about 25%
NOD2-RIPK2 inh – NOD2-RIPK2 protein interaction inhibition. inhibition, % at 4.98 µM. AID 624267. O43353. CHO BLA complementation NOD2-RIPK2, CCF4 ratio. actives 0.38% (n = 360,000); in the data active = inhibition above about 21%
MC4R antag cAMP – human MC4R antagonism in cAMP assay; P32245; MC4R-expressing cells, MTII-stimulated cAMP, LANCE TR-FRET; inhibition, % at 6.5 µM; actives 0.48% (n = 360,000); AID 540295;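 active = inhibition above its plate's cutoff, the mean of tested wells on that plate plus 3 SD, cut at about 29% in these data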
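Assay system: human MC4R-expressing U2OS cells; reagent: Melanotan II stimulation of cells; dosing: 6.5 µM single dose; timing: compound 30 min, challenge 1 h, detection 1 h; signal: TR-FRET cAMP assay; replicates: one well per compound, no replicates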
MC4R ag barr – activates human MC4R beta-arrestin recruitment. P32245. U2OS MC4R beta-arrestin complementation, luminescence; percent of melanotan II response, DMSO zero. activation, % at 8.9 µM. actives 0.98% (n = 360,000);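 active = activation above a per-plate cutoff, the mean activation of sample wells on that plate plus 3 SD, cut at about 8% in these data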
MC4R barr conf – human MC4R beta-arrestin agonism confirmation; activation, % at 8.9 µM; U2OS MC4R beta-arrestin recruitment, luminescence; scaled DMSO 0%, Melanotan II 100%; actives 31% (n = 2,400); AID 602192; shares compounds with MC4R ag barr;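 active = mean activation across replicates above the hit cutoff set in the earlier primary screen, cut at about 8% in these data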
MOR-DOR barr ag – counter-screen for MC4R agonists: agonists of mu-delta opioid heterodimer | actives 5.8% (n = 2,400) | activation, % at 9.2 µM | AID 602194 | U2OS PathHunter beta-arrestin, beta-gal luminescence; percent of deltorphin B response, DMSO zero | shares compounds with MC4R ag barr;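 active = mean activation across replicates exceeds the hit threshold derived in the earlier primary screen, cut at about 18% in these data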
Each line names hits and unclear results; the compound was inactive in the other large screens (follow-up assays come after a bar, where shown). Most compounds without a hit are left out; they make up all but 1.9% or so of the library.

C/C=C/C(=O)Nc1nnc(-c2ccccc2C)s1	MC4R ag barr 19 | MC4R barr conf inactive | MOR-DOR barr ag inactive
Cc1ccc(NC(=O)COC(=O)/C=C/c2cccc(Cl)c2)cc1S(=O)(=O)N1CCOCC1	none
COCCn1c(=NC(=O)CCS(=O)(=O)c2ccccc2)sc2cc(C)ccc21	none (no result: TLR4 MyD88 comp)
CCc1cc(-c2[nH]ncc2-c2ccc3c(c2)OCO3)c(O)cc1O	MC4R ag barr 19 | MC4R barr conf inactive | MOR-DOR barr ag inactive
Cc1ccsc1/C=N/NC(=O)c1ccc2nc[nH]c2c1	none
CC(=O)c1c(C)[nH]c(C(=O)CSc2ncnc3sc(-c4ccccc4)cc23)c1C	MC4R ag barr 25 | MC4R barr conf 16 | MOR-DOR barr ag inactive
CCOc1ccc(C(=O)Nc2ccc3c(c2)OCO3)cc1OCC	none
CC(=O)NC12CC3CC(C1)CC(C(=O)Nc1nc4c(C)cccc4s1)(C3)C2	none (no result: TLR4 MyD88 comp)
CCOc1ccc(NC(=O)c2cccs2)c([N+](=O)[O-])c1	MC4R ag barr 18.0 | MC4R barr conf inactive | MOR-DOR barr ag inactive
Cc1ccc(C(C)C)c(OCc2nn(CC(=O)c3ccc(Cl)cc3)c3[n+]2CCCCC3)c1	MC4R ag barr 40 | MC4R barr conf 19 | MOR-DOR barr ag 34
COc1cccc(/C=C2\SC(=S)N(CCC(=O)NCCc3ccc(O)cc3)C2=O)c1	MC4R ag barr 35 (no result: TLR4 MyD88 comp) | MC4R barr conf inactive | MOR-DOR barr ag inactive
COc1ccc(OC)c2sc(NC(=O)CCSc3ccccc3)nc12	MC4R ag barr 11.0 | MC4R barr conf inactive | MOR-DOR barr ag inactive
CCN(Cc1ccccc1)Cc1nnnn1Cc1ccccc1	none
CCc1cc(-c2[nH]ncc2-c2ccc(OC)cc2)c(O)cc1O	none (no result: TLR4 MyD88 comp)
Cc1ccc(Cc2c(C(C)(C)C)nc3ccc(Br)cn23)cc1	none (no result: TLR9-MyD88 inh, NTR1 ag, TLR4 MyD88 comp, MC4R antag cAMP, MC4R ag barr)
Clc1ccc(CSc2cnnc3ccccc23)cc1Cl	MC4R ag barr 13 (no result: NTR1 ag, TLR4 MyD88 comp) | MC4R barr conf inactive | MOR-DOR barr ag inactive
CN(C(=O)COC(=O)COc1ccc2ccccc2c1)c1ccccc1	none (no result: NTR1 ag, TLR4 MyD88 comp)
COc1ccc(N(C)C(=O)c2sc(Cl)nc2C)cc1	none (no result: TLR4 MyD88 comp)
COC(=O)c1sccc1NC(=O)Nc1ccc(Cl)c(Cl)c1	MC4R ag barr 13 | MC4R barr conf inactive | MOR-DOR barr ag inactive
CCn1cc(Cl)c(C(=O)N2N=C(c3ccc4ccccc4c3)CC2c2ccccc2O)n1 (stereo not drawn)	MC4R ag barr 20.3 | MC4R barr conf inactive | MOR-DOR barr ag inactive
CC(=O)c1ccc(N2CCN(S(=O)(=O)c3cc4c(cc3C)NC(=O)CO4)CC2)cc1	MC4R ag barr 16 (no result: TLR4 MyD88 comp) | MC4R barr conf inactive | MOR-DOR barr ag inactive
Nc1c(C(=O)Nc2ccccc2)sc2nc3c(c(-c4ccco4)c12)CCC3	none
COc1ccc(OCCN2C(=O)c3ccccc3C2=O)cc1	none
CCOC(=O)C1=C(c2ccccc2)NC(N)=NC1c1ccc(OCc2ccc(Cl)cc2)c(OC)c1 (stereo not drawn)	MC4R ag barr 11.7 (no result: TLR4 MyD88 comp) | MC4R barr conf 11.0 | MOR-DOR barr ag inactive
O=C(NCc1ccccc1Cl)c1ccc(S(=O)(=O)NCc2ccco2)cc1	none (no result: TLR4 MyD88 comp)
CCOc1ccc(NS(=O)(=O)c2ccc(SC)cc2)cc1	MC4R ag barr 10.5 | MC4R barr conf inactive | MOR-DOR barr ag inactive
Clc1ccccc1-c1cnc2sc(NCc3ccc4c(c3)OCO4)nn12	MC4R ag barr 21.9 (no result: TLR9-MyD88 inh, NTR1 ag, TLR4 MyD88 comp) | MC4R barr conf 13.1 | MOR-DOR barr ag inactive
Cc1nn(CC(=O)NCc2cccc3ccccc23)c(=O)c2ccccc12	MC4R ag barr 19 | MC4R barr conf inactive | MOR-DOR barr ag inactive
Cc1cnc(NC(=O)CSc2nc3ccccc3s2)s1	none
CCOc1ccc(C(=O)Nc2ccc(NC(=O)c3ccco3)c(Cl)c2)cc1Br	MC4R ag barr 36 | MC4R barr conf inactive | MOR-DOR barr ag inactive
O=C1/C(=C\c2ccccn2)SC(=S)N1Nc1ncc(C(F)(F)F)cc1Cl	none
O=S(=O)(NCc1ccccc1)c1ccc(S(=O)(=O)N(Cc2ccccn2)Cc2ccco2)cc1	MC4R ag barr 10.2 | MC4R barr conf inactive | MOR-DOR barr ag inactive
Cc1cc(C(=O)Nc2sc(C)c(-c3ccc(F)cc3)c2C(N)=O)no1	MC4R ag barr 13 | MC4R barr conf inactive | MOR-DOR barr ag inactive
O=C(Nc1ccc2c(c1)OCO2)c1nn(-c2ccccc2)c(=O)c2ccccc12	MC4R ag barr 10.7 | MC4R barr conf inactive | MOR-DOR barr ag inactive
CCOc1ccc(NS(=O)(=O)c2ccc(N)cc2)cc1	none
COc1ccc2c(c1)c(CC(=O)Nc1cc(C)ccc1C)c(C)n2C(=O)c1ccc(Cl)cc1	none
O=C(O)c1ccccc1C(=O)Nc1ccccc1	none
CCC(C(=O)NCc1ccccc1)n1c(-c2cccs2)nc2ccccc21 (stereo not drawn)	none (no result: TLR9-MyD88 inh, NTR1 ag, TLR4 MyD88 comp, MC4R antag cAMP, MC4R ag barr)
Cc1ccc2[nH]c(O)c(N=NC(=O)C3CC3c3ccccc3)c2c1Br (stereo not drawn)	MC4R ag barr 18 | MC4R barr conf inactive | MOR-DOR barr ag inactive
O=C(NCC1OCCc2ccccc21)c1ccc(NC(=O)c2ccc(Cl)cc2Cl)cc1 (stereo not drawn)	MC4R ag barr 15 | MC4R barr conf inactive | MOR-DOR barr ag inactive
Nc1nc(Nc2cccc3ccccc23)nc(C2CCCC2=O)n1 (stereo not drawn)	none (no result: TLR9-MyD88 inh, NOD2-RIPK2 inh, MC4R antag cAMP, MC4R ag barr)
O=C(CNc1ccc(Br)cc1)Nc1ccc(S(=O)(=O)N2CCCCC2)cc1	none (no result: NTR1 ag, TLR4 MyD88 comp)
CCOC(=O)c1cnn2c(N)c(C#N)cnc12	none
Oc1ccc(C(=S)N2CCN(c3cccc(Cl)c3)CC2)cc1	MC4R ag barr 9.8 | MC4R barr conf inactive | MOR-DOR barr ag inactive
CCCCCCCCC(=O)NNC(=O)c1c(O)c2ccccc2n(CCC)c1=O	none
COc1ccc(-c2nc(C(N)=O)c3[nH]c(=O)n(-c4cccc(Cl)c4)c3n2)cc1OC	MC4R ag barr 12.9 (no result: NTR1 ag) | MC4R barr conf 10.8 | MOR-DOR barr ag inactive
CCOc1ccc(C(=O)Nc2cccc([N+](=O)[O-])c2)cc1Br	MC4R ag barr 15 | MC4R barr conf inactive | MOR-DOR barr ag inactive
O=C(CCN1C(=O)/C(=C/c2ccccc2)SC1=S)Nc1cccnc1	MC4R ag barr 11 (no result: TLR4 MyD88 comp) | MC4R barr conf inactive | MOR-DOR barr ag inactive
COC(=O)C1(NC(=O)NC2CCCCC2)CCCCC1	none (no result: TLR4 MyD88 comp)
c1cc(-c2ccc(CN3CCOCC3)cc2)n2ccnc2c1	none (no result: TLR9-MyD88 inh, NTR1 ag, TLR4 MyD88 comp)
